Source: ChEMBL document CHEMBL1144503, “Structure determination of inonotsuoxides A and B and in vivo anti-tumor promoting activity of inotodiol from the sclerotia of Inonotus obliquus” (Bioorg Med Chem, 2007)

Columns and labels:
Raji = test: Cell viability in Raji cells at 1000 mol ratio/TPA relative to control; type: functional, Homo sapiens
In short: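 Raji cells under the EBV-EA induction conditions (n-butyric acid 4 mmol plus TPA 32 pmol, 48 h, 37 C), with test compound added in DMSO at 1000 mol ratio to TPA. Viability was assayed by Trypan blue staining and reported as a percentage.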

Human gammaherpesvirus 4 [1] = test: Inhibition of TPA-induced EBV-EA activation in Raji cells at 10 mol ratio/TPA relative to control; values are per cent of control
Human gammaherpesvirus 4 [2] = test: Inhibition of TPA-induced EBV-EA activation in Raji cells at 500 mol ratio/TPA relative to control; values are per cent of control
Human gammaherpesvirus 4 [3] = test: Inhibition of TPA-induced EBV-EA activation in Raji cells at 100 mol ratio/TPA relative to control; values are per cent of control
Human gammaherpesvirus 4 [4] = test: Inhibition of TPA-induced EBV-EA activation in Raji cells at 1000 mol ratio/TPA relative to control; values are per cent of control
Mus musculus [5] = species: Mus musculus; test: Suppression of DMBA/TPA-induced papilloma-formation in ICR mouse within 10 week; type: functional
Mus musculus [6] = species: Mus musculus; test: Toxicity in ICR mouse with DMBA/TPA-induced papilloma; type: organism-based; details: in vivo
In short: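 Specific pathogen-free female ICR mice, 6 weeks old, in three groups of 15. Shaved backs were initiated topically with DMBA (390 nmol) in 0.1 ml acetone. From one week later, TPA (1.7 nmol) in 0.1 ml acetone was applied to the skin twice weekly. Treated groups also received 85 nmol of test agent with TPA. Mice were followed to week 20.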

Mus musculus [7] = species: Mus musculus; test: Suppression of DMBA/TPA-induced papilloma-formation in ICR mouse at 85 nmol within 10 week; type: functional

CC(=O)O[C@H]1C[C@H]([C@@H](C)[C@H]2CC[C@@]3(C)C4=C(CC[C@]23C)[C@@]2(C)CC[C@H](OC(C)=O)C(C)(C)[C@@H]2CC4)OC1(C)C showed an Activity (Raji) of 70%.
With CC(=O)O[C@H]1CC[C@]2(C)C3=C(CC[C@H]2C1(C)C)[C@]1(C)CC[C@H]([C@@H](CCC=C(C)C)C(=O)O)[C@@]1(C)CC3 [ACETYL TRAMETENOLIC ACID] the “level, % of control” value (Human gammaherpesvirus 4 [1]) was 100%, the “level, % of control” value (Human gammaherpesvirus 4 [2]) was 47.8% and the “level, % of control” value (Human gammaherpesvirus 4 [3]) was 79%. The “level, % of control” value (Human gammaherpesvirus 4 [4]) was 12.7% and the Activity (Raji) was 70%.
C[C@@H]([C@H]1CC[C@@]2(C)C3=C(CC[C@]12C)[C@@]1(C)CC[C@H](O)C(C)(C)[C@@H]1CC3)[C@H]1C[C@H](O)C(C)(C)O1 [INONOTSUOXIDE A] was tested, and the “level, % of control” value (Human gammaherpesvirus 4 [1]) was 94.3%, the “level, % of control” value (Human gammaherpesvirus 4 [2]) was 42% and the “level, % of control” value (Human gammaherpesvirus 4 [3]) was 71.3%. For the same compound, the “level, % of control” value (Human gammaherpesvirus 4 [4]) was 6.3% and the Activity (Raji) was 70%.
In the case of CC(C)=CC[C@@H](O)[C@@H](C)[C@H]1CC[C@@]2(C)C3=C(CC[C@]12C)[C@@]1(C)CC[C@H](O)C(C)(C)[C@@H]1CC3 [INOTODIOL], the “level, % of control” value (Human gammaherpesvirus 4 [1]) is reported as 93.1%, the “level, % of control” value (Human gammaherpesvirus 4 [2]) is reported as 37.6% and the “level, % of control” value (Human gammaherpesvirus 4 [3]) is reported as 66.1%. The Activity (Mus musculus [5]) was <30%, the “level, % of control” value (Human gammaherpesvirus 4 [4]) was 2.4% and the Activity (Mus musculus [6]) was “Non-toxic”. The Activity (Raji) was 70%.
With CC(C)=CCC[C@@H](C)[C@H]1CC[C@@]2(C)C3=C(CC[C@]12C)[C@@]1(C)CC[C@H](O)C(C)(C)[C@@H]1CC3 [LANOSTEROL] the “level, % of control” value (Human gammaherpesvirus 4 [1]) was 96.3%, the “level, % of control” value (Human gammaherpesvirus 4 [2]) was 44.7% and the “level, % of control” value (Human gammaherpesvirus 4 [3]) was 74.3%. The “level, % of control” value (Human gammaherpesvirus 4 [4]) was 4.9% and the Activity (Raji) was 70%.
In the case of CC1(C)CC[C@]2(C(=O)O)CC[C@]3(C)C(=CC[C@@H]4[C@@]5(C)CC[C@H](O)C(C)(C)[C@@H]5CC[C@]43C)[C@@H]2C1 [OLEANOLIC_ACID], the Activity (Mus musculus [7]) is reported as <30% and the Activity (Mus musculus [6]) is reported as “Non-toxic”.
In the case of CC(C)=CCC[C@@H](C(=O)O)[C@H]1CC[C@@]2(C)C3=C(CC[C@]12C)[C@@]1(C)CC[C@H](O)C(C)(C)[C@@H]1CC3 [TRAMETENOLIC ACID], the “level, % of control” value (Human gammaherpesvirus 4 [1]) is reported as 98.6%, the “level, % of control” value (Human gammaherpesvirus 4 [2]) is reported as 45% and the “level, % of control” value (Human gammaherpesvirus 4 [3]) is reported as 75.4%. For the same compound, the “level, % of control” value (Human gammaherpesvirus 4 [4]) was 9.2% and the Activity (Raji) was 70%.
